Test results reported in ChEMBL document CHEMBL3232792, “Cyclic secondary sulfonamides: unusually good inhibitors of cancer-related carbonic anhydrase enzymes” (J Med Chem, 2014).

Assays:
Carbonic anhydrase 1 = Carbonic anhydrase 1 (Homo sapiens, UniProt P00915); experiment: Inhibition of human recombinant carbonic anhydrase 1 expressed in Escherichia coli by stopped flow CO2 hydration assay
Carbonic anhydrase 2 = Carbonic anhydrase 2 (Homo sapiens, UniProt P00918); experiment: Inhibition of human recombinant carbonic anhydrase 2 expressed in Escherichia coli by stopped flow CO2 hydration assay
Carbonic anhydrase 9 = Carbonic anhydrase 9 (Homo sapiens, UniProt Q16790); experiment: Inhibition of human recombinant carbonic anhydrase 9 expressed in Escherichia coli by stopped flow CO2 hydration assay
Procedure, shortened: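 Recombinant human CA IX produced in E. coli, used at 8.0 nM; CO2 hydration activity followed by stopped-flow. IC50 is taken from seven-concentration dose–response curves fitted by nonlinear least squares, mean of at least three determinations. Ki is derived by Cheng–Prusoff, Ki = IC50/(1 + [S]/Km), where [S] is the CO2 concentration used.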

Carbonic anhydrase 4 = Carbonic anhydrase 4 (Homo sapiens, UniProt P22748)
Chain of Carbonic anhydrase 4 (P22748 whole entry): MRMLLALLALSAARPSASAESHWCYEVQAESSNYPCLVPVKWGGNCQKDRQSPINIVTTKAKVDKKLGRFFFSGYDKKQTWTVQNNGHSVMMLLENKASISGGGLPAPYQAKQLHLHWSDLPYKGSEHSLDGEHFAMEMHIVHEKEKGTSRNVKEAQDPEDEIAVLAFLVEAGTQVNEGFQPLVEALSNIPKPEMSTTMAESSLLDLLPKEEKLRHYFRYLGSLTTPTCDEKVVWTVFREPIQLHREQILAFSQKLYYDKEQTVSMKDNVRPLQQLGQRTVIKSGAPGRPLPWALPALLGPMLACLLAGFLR

[1] = target: Carbonic anhydrase 5A, mitochondrial (Homo sapiens, UniProt P35218)
Chain of Carbonic anhydrase 5A, mitochondrial (P35218 whole entry): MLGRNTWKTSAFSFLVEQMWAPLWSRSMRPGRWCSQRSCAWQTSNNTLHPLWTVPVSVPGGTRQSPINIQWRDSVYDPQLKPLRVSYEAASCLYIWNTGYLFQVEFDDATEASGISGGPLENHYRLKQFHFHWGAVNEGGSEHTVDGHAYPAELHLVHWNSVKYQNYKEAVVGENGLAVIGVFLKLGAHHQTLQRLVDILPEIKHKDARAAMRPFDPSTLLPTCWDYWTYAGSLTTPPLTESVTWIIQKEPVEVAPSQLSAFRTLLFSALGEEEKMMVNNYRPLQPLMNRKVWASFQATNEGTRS

[2] = target: Carbonic anhydrase 5B, mitochondrial (Homo sapiens, UniProt Q9Y2D0)
Chain of Carbonic anhydrase 5B, mitochondrial (Q9Y2D0 whole entry): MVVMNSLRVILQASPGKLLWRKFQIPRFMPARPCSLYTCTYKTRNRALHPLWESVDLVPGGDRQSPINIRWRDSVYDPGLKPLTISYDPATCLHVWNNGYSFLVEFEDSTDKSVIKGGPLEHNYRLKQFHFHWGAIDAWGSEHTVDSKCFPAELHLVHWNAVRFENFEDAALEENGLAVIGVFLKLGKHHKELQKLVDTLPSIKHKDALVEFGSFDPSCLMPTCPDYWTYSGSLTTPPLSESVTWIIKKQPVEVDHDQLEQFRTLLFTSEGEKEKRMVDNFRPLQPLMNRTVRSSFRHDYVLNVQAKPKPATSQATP

Carbonic anhydrase 7 = Carbonic anhydrase 7 (Homo sapiens, UniProt P43166)
Chain of Carbonic anhydrase 7 (P43166 whole entry): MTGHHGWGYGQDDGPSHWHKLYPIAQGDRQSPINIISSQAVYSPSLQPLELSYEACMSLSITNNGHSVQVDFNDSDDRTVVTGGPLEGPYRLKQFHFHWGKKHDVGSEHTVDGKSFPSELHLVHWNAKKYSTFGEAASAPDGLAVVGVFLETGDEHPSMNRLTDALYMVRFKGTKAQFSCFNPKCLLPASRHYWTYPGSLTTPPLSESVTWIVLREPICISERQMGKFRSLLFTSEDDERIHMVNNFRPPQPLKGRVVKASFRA

Chain of Carbonic anhydrase 1 (P00915 whole entry): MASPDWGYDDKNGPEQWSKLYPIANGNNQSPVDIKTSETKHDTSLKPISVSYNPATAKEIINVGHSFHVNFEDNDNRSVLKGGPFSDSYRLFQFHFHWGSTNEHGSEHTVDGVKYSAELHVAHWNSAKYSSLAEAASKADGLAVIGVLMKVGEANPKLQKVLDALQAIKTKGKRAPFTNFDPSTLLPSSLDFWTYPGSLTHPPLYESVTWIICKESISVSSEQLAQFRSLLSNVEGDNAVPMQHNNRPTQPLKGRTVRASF

SMILES | Ki (Carbonic anhydrase 1) [nM] | Ki (Carbonic anhydrase 2) [nM] | Ki (Carbonic anhydrase 9) [nM] | other results
Nc1ccc2c(c1)S(=O)(=O)NC2=O | > 50000 | > 50000 | 610 | 
O=C1NS(=O)(=O)c2cc([N+](=O)[O-])ccc21 | > 50000 | > 50000 |  | 
[N-]=[N+]=Nc1ccc2c(c1)S(=O)(=O)NC2=O |  |  | 466 | 
O=C1NS(=O)(=O)c2cc(-n3cc(-c4ccccc4)nn3)ccc21 | > 50000 |  | 484 | 
Cc1cccc(-c2cn(-c3ccc4c(c3)S(=O)(=O)NC4=O)nn2)c1 | > 50000 |  | 89.7 | 
O=C1NS(=O)(=O)c2cc(-n3cc(-c4ccccc4C(F)(F)F)nn3)ccc21 |  | > 50000 | 443 | 
COc1ccc(-c2cn(-c3ccc4c(c3)S(=O)(=O)NC4=O)nn2)cc1 |  | > 50000 | 341 | 
Cc1cc(-c2cn(-c3ccc4c(c3)S(=O)(=O)NC4=O)nn2)ccc1F | > 50000 |  | 47.8 | 
COc1ccc(-c2cn(-c3ccc4c(c3)S(=O)(=O)NC4=O)nn2)c(C)c1 |  | > 50000 | 95.7 | 
O=C1NS(=O)(=O)c2cc(-n3cc(CO[C@@H]4O[C@H](CO)[C@@H](O)[C@H](O)[C@H]4O)nn3)ccc21 | > 50000 | > 50000 | 49.5 | 
O=C1NS(=O)(=O)c2ccccc21 [SACCHARIN] |  |  |  | Ki (Carbonic anhydrase 4): 7920 nM; Ki [1]: 10100 nM; Ki [2]: 7210 nM; Ki (Carbonic anhydrase 7): 10 nM; pKa (physchem): 1.3
